One block for each molecule: values may come before it.
Columns and labels:
MCF7 [1] = assay: Antiproliferative activity against human MCF7 cells assessed as inhibition of cell growth incubated for 72 hrs by Hoechst 33342/propidium iodide staining based fluorescence analysis; assay type: functional; settings: MCF7, 72 h
SK-BR-3 = assay: Antiproliferative activity against human SK-BR-3 cells assessed as inhibition of cell growth incubated for 72 hrs by Hoechst 33342/propidium iodide staining based fluorescence analysis; assay type: functional; settings: SK-BR-3, 72 h
MDA-MB-231 = assay: Antiproliferative activity against human MDA-MB-231 cells assessed as inhibition of cell growth incubated for 72 hrs by Hoechst 33342/propidium iodide staining based fluorescence analysis; assay type: functional; settings: MDA-MB-231, 72 h
MCF-10A [2] = assay: (§1) Cytotoxicity against human MCF-10A cells assessed as inhibition of cell growth incubated for 72 hrs by Hoechst 33342/propidium iodide staining based fluorescence analysis; assay type: toxicity; settings: mcf-10a
MCF-10A [3] = assay: (§2) Cytotoxicity against human MCF-10A cells assessed as inhibition of cell growth incubated for 24 hrs by Hoechst 33342/propidium iodide staining based fluorescence analysis; assay type: toxicity; settings: mcf-10a
[4] = as §1; assay type: toxicity; settings: human, MCF-10A cells
MCF7 [5] = assay: Antiproliferative activity against human MCF7 cells assessed as inhibition of cell growth incubated for 24 hrs by Hoechst 33342/propidium iodide staining based fluorescence analysis; assay type: functional; settings: MCF7, 24 h
[6] = Terminal half life in CD-1 mouse plasma at 2.5 mg/kg, iv measured for 24 hrs by LC-MS/MS analysis; assay type: ADME, organism-based; settings: in vivo
Procedure, shortened: (§3)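 Fasted (~4 h) male CD1 mice, n = 24 per route, received 2.5 mg/kg iv or ip in 5% DMSO/95% normal saline. Blood was drawn into K2EDTA at pre-dose, 0.083, 0.5, 1, 2, 4, 8 and 24 h, and plasma was separated. Samples were precipitated with acetonitrile, with tolbutamide as internal standard, then quantified by UPLC-MS/MS (MRM). Parameters came from noncompartmental analysis.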

[7] = Cmax in CD-1 mouse plasma at 2.5 mg/kg, iv measured for 24 hrs by LC-MS/MS analysis; assay type: ADME, organism-based; set-up: time 24 hrs, dose 2.5 mg/kg, route iv; settings: in vivo; procedure, shortened: as §3
[8] = Tmax in CD-1 mouse plasma at 2.5 mg/kg, iv measured for 24 hrs by LC-MS/MS analysis; assay type: ADME, organism-based; settings: in vivo; procedure, shortened: as §3
[9] = AUC (0 to infinity) in CD-1 mouse plasma at 2.5 mg/kg, iv measured for 24 hrs by LC-MS/MS analysis; assay type: ADME, organism-based; set-up: dose 2.5 mg/kg, time 24 hrs, route iv; procedure, shortened: as §3
[10] = Apparent half life in CD-1 mouse plasma at 2.5 mg/kg, ip measured for 24 hrs by LC-MS/MS analysis; assay type: ADME, organism-based; settings: in vivo; procedure, shortened: as §3
[11] = Cmax in CD-1 mouse plasma at 2.5 mg/kg, ip measured for 24 hrs by LC-MS/MS analysis; assay type: ADME, organism-based; set-up: dose 2.5 mg/kg, time 24 hrs, route ip; settings: in vivo; procedure, shortened: as §3
[12] = Tmax in CD-1 mouse plasma at 2.5 mg/kg, ip measured for 24 hrs by LC-MS/MS analysis; assay type: ADME, organism-based; settings: in vivo; procedure, shortened: as §3
[13] = AUC (0 to infinity) in CD-1 mouse plasma at 2.5 mg/kg, ip measured for 24 hrs by LC-MS/MS analysis; assay type: ADME, organism-based; set-up: dose 2.5 mg/kg, time 24 hrs, route ip; procedure, shortened: as §3
[14] = Bioavailability in CD-1 mouse plasma at 2.5 mg/kg, ip measured for 24 hrs by LC-MS/MS analysis; assay type: ADME, organism-based; settings: in vivo; procedure, shortened: as §3
[15] = Tmax in CD-1 mouse brain at 2.5 mg/kg, ip measured for 24 hrs by LC-MS/MS analysis; assay type: ADME, organism-based; settings: in vivo
Procedure, shortened: (§4)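 Male CD1 mice (25–30 g), fasted ~4 h, given 2.5 mg/kg ip in 5% DMSO/95% normal saline. Brain, liver and kidney were taken at pre-dose, 0.5, 2, 4 and 24 h and homogenized in 5 volumes PBS. Homogenates got tolbutamide internal standard and acetonitrile protein precipitation. UPLC-MS/MS used MRM. Parameters came from noncompartmental analysis.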

[16] = AUC (0 to infinity) in CD-1 mouse brain at 2.5 mg/kg, ip measured for 24 hrs by LC-MS/MS analysis; assay type: ADME, organism-based; set-up: dose 2.5 mg/kg, time 24 hrs, route ip; settings: in vivo; procedure, shortened: as §4
[17] = Apparent half life in CD-1 mouse kidney at 2.5 mg/kg, ip measured for 24 hrs by LC-MS/MS analysis; assay type: ADME, organism-based; settings: in vivo; procedure, shortened: as §4
[18] = Cmax in CD-1 mouse kidney at 2.5 mg/kg, ip measured for 24 hrs by LC-MS/MS analysis; assay type: ADME, organism-based; set-up: dose 2.5 mg/kg, time 24 hrs, route ip; settings: in vivo; procedure, shortened: as §4
[19] = Tmax in CD-1 mouse kidney at 2.5 mg/kg, ip measured for 24 hrs by LC-MS/MS analysis; assay type: ADME, organism-based; settings: in vivo; procedure, shortened: as §4
[20] = AUC (0 to infinity) in CD-1 mouse kidney at 2.5 mg/kg, ip measured for 24 hrs by LC-MS/MS analysis; assay type: ADME, organism-based; set-up: time 24 hrs, dose 2.5 mg/kg, route ip; settings: in vivo; procedure, shortened: as §4
[21] = Apparent half life in CD-1 mouse liver at 2.5 mg/kg, ip measured for 24 hrs by LC-MS/MS analysis; assay type: ADME, organism-based; settings: in vivo; procedure, shortened: as §4
[22] = Cmax in CD-1 mouse liver at 2.5 mg/kg, ip measured for 24 hrs by LC-MS/MS analysis; assay type: ADME, organism-based; set-up: time 24 hrs, dose 2.5 mg/kg, route ip; settings: in vivo; procedure, shortened: as §4
[23] = Tmax in CD-1 mouse liver at 2.5 mg/kg, ip measured for 24 hrs by LC-MS/MS analysis; assay type: ADME, organism-based; settings: in vivo; procedure, shortened: as §4
[24] = AUC (0 to infinity) in CD-1 mouse liver at 2.5 mg/kg, ip measured for 24 hrs by LC-MS/MS analysis; assay type: ADME, organism-based; set-up: time 24 hrs, dose 2.5 mg/kg, route ip; settings: in vivo; procedure, shortened: as §4
[25] = Clearance in CD-1 mouse plasma at 2.5 mg/kg, iv measured for 24 hrs by LC-MS/MS analysis relative to hepatic blood flow; assay type: ADME, organism-based; settings: in vivo; procedure, shortened: as §3
[26] = Volume of distribution in CD-1 mouse plasma at 2.5 mg/kg, iv measured for 24 hrs by LC-MS/MS analysis; assay type: ADME, organism-based; settings: in vivo; procedure, shortened: as §3
BNC3 = assay: Antiproliferative activity against human BNC3 cells assessed as suppression of cell growth incubated for 24 to 72 hrs by CCK-8 assay; assay type: functional, cell-based; settings: dose 10-300 µM, time 24-72 hrs
Procedure, shortened: (§5)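 Primary patient-derived glioblastoma lines were grown in RPMI 1640 with 10% FBS. Cells were seeded at 3,000 per well and dosed 24 h later at 10, 50, 100, 200 and 300 μM for 24 or 72 h, with BiCNU as control. CCK-8 was added and OD450 read after 2 h at 37 °C. Data are % cell survival, from 3 independent replicates.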

BNC6 = assay: Antiproliferative activity against human BNC6 cells assessed as suppression of cell growth incubated for 24 to 72 hrs by CCK-8 assay; assay type: functional, cell-based; settings: dose 10-300 µM, time 24-72 hrs; procedure, shortened: as §5
[27] = Antiproliferative activity against human BNC3 cells assessed as inhibition of cell growth incubated for 72 hrs by CCK-8 assay; assay type: functional, cell-based; settings: BNC3, 72 h; procedure, shortened: as §5
[28] = Antiproliferative activity against human BNC6 cells assessed as inhibition of cell growth incubated for 72 hrs by CCK-8 assay; assay type: functional, cell-based; settings: BNC6, 72 h; procedure, shortened: as §5
[29] = Antiproliferative activity against human WSU-HN30 cells assessed as inhibition of cell growth incubated for 72 hrs by CCK-8 assay; assay type: functional, cell-based; settings: WSU-HN30, 72 h
Procedure, shortened: (§6)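 Radiotherapy-resistant HNSCC lines were used: HN30 from pharynx SCC and HN31 from a lymph-node metastasis of the same patient. Cells in RPMI 1640 with 10% FBS were seeded at 3,000 per well and treated 24 h later with 10–300 μM (5 levels) for 24 or 72 h, with cisplatin as control. CCK-8 was read at OD450 after 2 h. Data are % survival, n = 3 independent experiments.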

[30] = Antiproliferative activity against human WSU-HN31 cells assessed as inhibition of cell growth incubated for 72 hrs by CCK-8 assay; assay type: functional, cell-based; settings: WSU-HN31, 72 h; procedure, shortened: as §6
WSU-HN30 = assay: Antiproliferative activity against human WSU-HN30 cells assessed as suppression of cell growth incubated for 24 to 72 hrs by CCK-8 assay; assay type: functional, cell-based; settings: dose 10-300 µM, time 24-72 hrs; procedure, shortened: as §6
WSU-HN31 = assay: Antiproliferative activity against human WSU-HN31 cells assessed as suppression of cell growth incubated for 24 to 72 hrs by CCK-8 assay; assay type: functional, cell-based; settings: dose 10-300 µM, time 24-72 hrs; procedure, shortened: as §6
[31] = as §2; assay type: toxicity; settings: human, MCF-10A cells
[32] = Stability in mouse plasma assessed as drug degradation; assay type: ADME, cell-free
[33] = Stability in mouse liver microsomes assessed as drug degradation; assay type: ADME, Microsome

Compound: C=C(C[C@H](NC(=O)OC(C)(C)C)C(=O)OC(C)(C)C)C(=O)Nc1ccc(F)cc1
IC50 (MCF7 [1]): > 1 mM | IC50 (SK-BR-3): < 1 mM | IC50 (MDA-MB-231): < 1 mM | IC50 (MCF-10A [2]): < 1 mM

Compound: CC/C(=C(\c1ccccc1)c1ccc(OCCN(C)C)cc1)c1ccccc1 [TAMOXIFEN]
IC50 (MCF7 [1]): < 1 mM | IC50 (SK-BR-3): < 1 mM | IC50 (MDA-MB-231): < 1 mM | IC50 (MCF-10A [2]): > 1 mM | IC50 (MCF-10A [3]): > 1 mM

Compound: O=C(c1cc(Cc2n[nH]c(=O)c3ccccc23)ccc1F)N1CCN(C(=O)C2CC2)CC1 [OLAPARIB]
IC50 (MCF7 [1]): < 1 mM | IC50 (SK-BR-3): < 1 mM | IC50 (MDA-MB-231): < 1 mM | IC50 at 72 h [4]: > 1 mM | IC50 (MCF-10A [3]): > 1 mM | IC50 (MCF7 [5]): > 1 mM

Compound: C=C(C[C@H](N)C(=O)O)C(=O)Nc1ccccc1
Activity (BNC3): Dose-Dependent Effect | Activity (BNC6): Dose-Dependent Effect | IC50 [27]: 0.217 mM | IC50 [28]: 0.21 mM | IC50 [29]: 0.0929 mM | IC50 [30]: 0.199 mM | Activity (WSU-HN30): Dose-Dependent Effect | Activity (WSU-HN31): Dose-Dependent Effect | IC50 at 72 h [4]: > 1 mM | IC50 at 24 h [31]: > 1 mM | IC50 (MCF7 [5]): > 1 mM

The next lines start with results.

beta t1/2 [6]: 48 min | Cmax [7]: 3016 ng/mL | Tmax [8]: 7.2 min | AUC(0-inf) [9]: 1460 ng·h/mL | t1/2(app) [10]: 25.8 min | Cmax [11]: 1543 ng/mL | Tmax [12]: 13.2 min | AUC(0-inf) [13]: 967 ng·h/mL | F [14]: 66% | Tmax [15]: 30 min | AUC [16]: 44 ng·h/g | t1/2(app) [17]: 27.6 min | Cmax [18]: 17681 ng/g | Tmax [19]: 30 min | AUC [20]: 21944 ng·h/g | t1/2(app) [21]: 25.8 min | Cmax [22]: 7291 ng/g | Tmax [23]: 60 min | AUC [24]: 10596 ng·h/g | CL [25]: 31% | Vd [26]: 4.6 L/kg
Compound: C=C(C[C@H](N)C(=O)O)C(=O)NCc1ccc(F)cc1
Activity (BNC3): Dose-Dependent Effect | Activity (BNC6): Dose-Dependent Effect | IC50 [27]: 0.169 mM | IC50 [28]: 0.189 mM | IC50 [29]: 0.102 mM | IC50 [30]: 0.196 mM | Activity (WSU-HN30): Dose-Dependent Effect | Activity (WSU-HN31): Dose-Dependent Effect | IC50 at 72 h [4]: > 1 mM | IC50 at 24 h [31]: > 1 mM

Stability [32]: Unstable | Stability [33]: Unstable
Compound: NCc1ccc(F)cc1
